In PMC5569645 (ACS Chemical Biology, 2017):
“Also recorded” adds a separate entry of the source.

Columns and labels:
purified WT NOD2 [1] = target: T1, purified WT NOD2 (Homo sapiens, UniProt Q9HC29); assay: Backscattering interferometry; type: binding
How it was run: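 Purified Flag-tagged human WT NOD2 from baculovirus/insect cells, stored at 4 °C and used within 3 days, at a fixed 10 nM in PBS pH 6.5. Increasing ligand, incubated 40 min at RT in the dark, then read by BSI on a passivated microfluidic chip at 25 °C. Phase change plotted against concentration; purified NOD1 signal under identical conditions subtracted. Single-site fit; run in triplicate, Kd reported as a range.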

purified WT NOD2 [2] = target: T1, purified WT NOD2; assay: SPR binding assay, surface-tethered ligands and purified WT NOD2
How it was run: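 Amine-functionalized peptidoglycan derivatives coupled in separate lanes to carboxylic acid-terminated thioalkane self-assembled monolayers on gold. Purified Flag-tagged human WT NOD2 (insect-cell expressed, used within 3 days) flowed over at pH 6.5. Apparent dissociation constants taken from the adsorption isotherm, not a true KD.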

[3] = target: NOD2 in native membrane vesicles (Homo sapiens, UniProt Q9HC29); type: binding; conditions: for relative binding strength / binding to NOD2 in the native-membrane environment (in words): BSI; for relative binding strength: NOD2 in native membrane vesicles; for binding to NOD2 in the native-membrane environment (in words): native-membrane vesicles; for BSI signal on titration after preincubation with excess ligand 2: competition binding, membrane vesicles preincubated with ligand 2 (10 μM)
NOD2 in native membrane vesicles, sequence (Q9HC29 whole entry): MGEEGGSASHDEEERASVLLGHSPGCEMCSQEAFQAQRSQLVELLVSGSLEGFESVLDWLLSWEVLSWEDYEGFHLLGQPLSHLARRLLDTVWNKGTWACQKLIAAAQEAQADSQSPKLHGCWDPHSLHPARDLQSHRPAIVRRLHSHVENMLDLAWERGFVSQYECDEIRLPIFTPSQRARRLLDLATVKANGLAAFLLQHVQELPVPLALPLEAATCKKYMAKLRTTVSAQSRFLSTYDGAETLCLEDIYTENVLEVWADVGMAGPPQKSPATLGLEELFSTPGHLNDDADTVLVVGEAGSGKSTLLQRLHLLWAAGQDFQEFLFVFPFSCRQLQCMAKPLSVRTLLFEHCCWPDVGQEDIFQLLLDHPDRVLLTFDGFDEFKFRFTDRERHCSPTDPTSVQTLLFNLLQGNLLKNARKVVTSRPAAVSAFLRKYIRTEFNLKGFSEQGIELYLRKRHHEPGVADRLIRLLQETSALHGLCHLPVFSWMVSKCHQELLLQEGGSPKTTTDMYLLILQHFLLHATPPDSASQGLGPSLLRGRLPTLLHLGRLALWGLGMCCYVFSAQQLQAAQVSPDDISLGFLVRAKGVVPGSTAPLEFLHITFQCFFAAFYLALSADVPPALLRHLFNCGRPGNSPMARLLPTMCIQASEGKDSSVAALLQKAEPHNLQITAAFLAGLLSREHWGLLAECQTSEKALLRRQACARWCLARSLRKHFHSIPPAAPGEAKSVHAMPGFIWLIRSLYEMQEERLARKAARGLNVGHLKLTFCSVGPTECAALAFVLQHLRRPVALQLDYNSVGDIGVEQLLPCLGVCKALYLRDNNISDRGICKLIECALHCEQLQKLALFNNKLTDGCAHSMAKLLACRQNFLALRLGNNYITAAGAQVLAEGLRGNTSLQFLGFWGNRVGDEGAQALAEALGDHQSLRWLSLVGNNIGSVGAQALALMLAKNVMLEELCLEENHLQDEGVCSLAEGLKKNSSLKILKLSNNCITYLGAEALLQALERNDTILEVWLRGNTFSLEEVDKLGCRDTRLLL
How it was run: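 Vesicles: about 1 × 10^8 HEK293T-Nod2Myc/tet-op cells in ice-cold HBSS with EDTA-free protease inhibitors, probe-sonicated to clarity, passed through a 220 nm filter (2 h, 6000g, 4 °C). Filtrate stored at 4 °C up to 4 days. Checked by DLS, FM1-43FX lipid stain and Western blot. Fixed vesicle amount plus ligand titration, 40 min dark, RT. BSI chip at 25 °C. Referenced to NOD2-negative HEK293T vesicles; single-site Langmuir fit. Competition: 10 μM excess ligand preincubation, then titration.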

T1 sequence (Q9HC29 whole entry): as above

## CC(=O)N[C@@H]1[C@@H](O[C@H](C)C(=O)N[C@@H](C)C(=O)O)[C@H](O)[C@@H](CN)O[C@@H]1O [ligand 18]
Purified WT NOD2 [1]
  Kd: 15 to 30 nM
Purified WT NOD2 [2]
  Kd: 24 to 36 nM
[3]
  relative binding strength: strong
  binding to NOD2 in the native-membrane environment (in words): indications of binding but unusual curves

## N[C@H](CCC(=O)N[C@H](CCC[C@H](N)C(=O)O)C(=O)O)C(=O)O [iE-DAP, reference compound]
[3]
  binding to NOD2 in the native-membrane environment (in words): did not bind

## CC(=O)N[C@H]1C(O)O[C@H](CO)[C@@H](O)[C@@H]1O[C@H](C)C(=O)O (some centres unmarked) [N-acetyl-muramic acid, reference compound]
[3]
  binding to NOD2 in the native-membrane environment (in words): did not bind; also recorded: does not bind or activate

## COC(=O)[C@@H](C)O[C@H]1[C@H](O)[C@@H](CO)OC(O)[C@@H]1NC(C)=O (some centres unmarked) [ligand 23, N-acetyl muramyl methyl ester]
[3]
  binding to NOD2 in the native-membrane environment (in words): bound with similar high affinity

## COC(=O)[C@H](C)NC(=O)[C@@H](C)O[C@H]1[C@H](O)[C@@H](CN)O[C@H](O)[C@@H]1NC(C)=O [ligand 19]
Purified WT NOD2 [1]
  Kd: 8 to 20 nM
Purified WT NOD2 [2]
  Kd: 16 to 30 nM
[3]
  Kd: 3 to 30 nM
  relative binding strength: strong
  binding to NOD2 in the native-membrane environment (in words): bind with high affinity; also recorded: strongly bound

## CC(=O)N[C@@H]1[C@@H](O[C@H](C)C(=O)N[C@@H](C)C(=O)N[C@@H](CCC(=O)O)C(N)=O)[C@H](O)[C@@H](CN)O[C@@H]1O [ligand 3, 6-amino-MDP-(LL)]
Purified WT NOD2 [1]
  Kd: 1 to 6 nM
Purified WT NOD2 [2]
  Kd: 10 to 18 nM
[3]
  Kd: 3 to 30 nM
  relative binding strength: strong
  binding to NOD2 in the native-membrane environment (in words): bind with high affinity

## CC(=O)N[C@@H]1[C@@H](O[C@H](C)C(=O)N[C@@H](C)C(=O)N[C@H](CCC(=O)O)C(N)=O)[C@H](O)[C@@H](CN)O[C@@H]1O [ligand 2, 6-amino-MDP-(LD)]
Purified WT NOD2 [1]
  Kd: 2 to 10 nM
Purified WT NOD2 [2]
  Kd: 4 to 10 nM
[3]
  Kd: 3 to 30 nM
  relative binding strength: strong
  binding to NOD2 in the native-membrane environment (in words): bind with high affinity
  BSI signal on titration after preincubation with excess ligand 2: no BSI signal

## COC(=O)[C@@H](C)O[C@H]1[C@H](O)[C@@H](CN)O[C@H](O)[C@@H]1NC(C)=O [ligand 20]
Purified WT NOD2 [1]
  Kd: 2 to 10 nM
Purified WT NOD2 [2]
  Kd: 12 to 24 nM
[3]
  Kd: 50 to 200 nM
  relative binding strength: weak
  binding to NOD2 in the native-membrane environment (in words): bind with weak affinity; also recorded: weakly bound
  BSI signal on titration after preincubation with excess ligand 2: no BSI signal
